Assay outcomes deposited in PubChem by Johns Hopkins Ion Channel Center.
Shown are actives, neighbours in structure and some others; about 3.5% of the full set was active somewhere.
RGS4 block = RGS4 inhibitors, primary screen, cell-based, HEK293 M3R inducible RGS4, calcium flux; Fluo-4 calcium flux; active compounds read high; triggered by carbachol at its EC20; B-score at 10 µM; 0.45% of 310,000 active; AID 463165, 2010;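 active means B-score, a plate-corrected calcium signal, over three deviations above library mean, with baseline fluorescence within five deviations of library mean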;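 further: RGS4 expression induced by doxycycline in cells with stable M3 receptor; B-score is computed from the integrated fluorescence ratio over baseline after carbachol; higher B-score means a larger calcium signal and so more RGS4 inhibition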
Target sequence (P49798 whole entry, looked up): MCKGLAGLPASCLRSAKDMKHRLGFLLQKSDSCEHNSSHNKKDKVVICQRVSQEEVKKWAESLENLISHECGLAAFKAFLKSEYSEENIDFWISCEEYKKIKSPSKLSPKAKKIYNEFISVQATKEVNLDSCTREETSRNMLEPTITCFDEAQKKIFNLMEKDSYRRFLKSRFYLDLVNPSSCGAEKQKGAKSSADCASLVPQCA
MrgX1 allo act = positive allosteric modulators of MrgX1, primary screen, HEK293 cells, Fluo-4 calcium flux | 0.63% of 310,000 active | Mas-related G-protein coupled receptor member X1 (Homo sapiens), Q96LB2 | FDSS; active compounds read high | B-score at 10 µM;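 active means plate-corrected calcium response at least 3 library SD above typical, normal starting fluorescence, not activating the receptor alone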;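 further: compound read alongside a low EC10 to EC30 dose of BAM8-22 agonist; peak minus trough fluorescence over baseline measured at the second addition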
Target sequence (Q96LB2 whole entry, looked up): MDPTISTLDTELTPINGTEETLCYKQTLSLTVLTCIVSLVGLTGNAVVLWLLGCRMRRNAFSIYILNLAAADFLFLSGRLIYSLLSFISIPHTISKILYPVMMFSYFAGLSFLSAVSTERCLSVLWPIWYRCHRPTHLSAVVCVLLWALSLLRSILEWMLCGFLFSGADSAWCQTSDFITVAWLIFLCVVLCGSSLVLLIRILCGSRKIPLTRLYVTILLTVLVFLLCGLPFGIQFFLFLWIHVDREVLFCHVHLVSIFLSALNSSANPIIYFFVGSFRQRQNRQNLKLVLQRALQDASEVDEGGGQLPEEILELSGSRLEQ
MrgX1 antag = antagonists of human MrgX1 receptor, primary screen, HEK293 cells, Fluo-4 calcium flux; AID 588676, 2011; Mas-related G-protein coupled receptor member X1 (Homo sapiens), Q96LB2; BAM8-22 antagonism; active compounds read low; B-score at 10 µM; 1.3% of 310,000 active;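 active means calcium-response B-score plate-corrected more than 3 library SD below zero, starting fluorescence within 5 deviations, no agonist response on first addition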;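 further: peak minus trough fluorescence over baseline after final BAM8-22 challenge near maximal dose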
RGS4 pot = RGS4 potentiators or activators, primary screen, cell-based, HEK293 M3R inducible RGS4, calcium flux; carbachol calcium flux Fluo4; active compounds read low; B-score at 10 µM; 0.92% of 310,000 active; AID 463111, 2010;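 active means B-score of the integrated calcium signal more than 4 SD below the library mean, with starting fluorescence not abnormally high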;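 further: negative B-score means reduced calcium response which marks RGS4 activation or potentiation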
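Test system: HEK293 cells with stable M3R and inducible RGS4; also added: carbachol at ECmax as muscarinic agonist stimulus; schedule: dye loading 30 min 37 °C, buffer rest 30 min RT; technique: kinetic calcium fluorescence imaging with Fluo4-AM dye, 2 µM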
MrgX1 ag = agonists of human MrgX1 receptor, primary screen, HEK293 cells, Fluo-4 calcium flux; Mas-related G-protein coupled receptor member X1 (Homo sapiens), Q96LB2; B-score at 10 µM; 0.44% of 310,000 active; Fluo-4 calcium fluorescence, agonist mode; active compounds read high;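 active means calcium response B-score plate-corrected fluorescence ratio at least 3 library SD, with starting fluorescence B-score inside 5 SD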
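System: HEK293 cells stably expressing human MrgX1 receptor; Dosing: test compound in the initial addition of three; Schedule: overnight plating, then 30 min 37 °C plus 30 min room-temperature dye loading; Detection: kinetic calcium dye fluorescence, Fluo-4 NW; Controls: per-plate positive and negative controls for Z′ factor.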
MrgX1 ant reconf = MrgX1 receptor antagonists, duplicate retest, confirmation, HEK293 cells, Fluo-4 calcium flux. shares compounds with MrgX1 antag. BAM8-22 calcium flux; active compounds read low. remaining BAM8-22 calcium response % of control (active compounds read low), % at 10 µM. 19% of 2,300 active;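 active means remaining agonist calcium response no higher than 100% minus 3 SD of agonist-only control wells, with starting fluorescence near control levels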;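 further: agonist BAM8-22 given at a near maximal EC90 to ECmax level; peak minus minimum fluorescence divided by baseline after agonist addition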
HEK293 Ca flux = nonspecific calcium signal in parental HEK293, confirmation, counter-screen for MrgX1 antagonist project, parental HEK293 cells, Fluo-4 calcium flux; shares compounds with MrgX1 antag; Fluo-4 calcium fluorescence, FDSS; fluorescence ratio F(max-min)/F0 at 10 µM; 2% of 4,000 active; AID 624111, 2012;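 active means duplicate-averaged calcium fluorescence ratio at least three times the standard deviation of buffer wells, a nonspecific response in parental cells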
HEK293 Ca counter = calcium response in parental HEK293 cells, primary screen, counter-screen for MrgX1 allosteric activator project, cell-based, Fluo-4 calcium flux, duplicate; shares compounds with MrgX1 antag; Fluo-4 fluorescence ratio; active compounds read high; fluorescence ratio F(max-min)/F0 at 10 µM; 0.4% of 4,000 active; AID 624114, 2012;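 active means calcium fluorescence ratio, averaged over duplicates, at least 3 SD of the buffer-well ratio, meaning a nonspecific response in receptor-free cells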;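 further: untransfected parental HEK293 lacking MrgX1 used as counterscreen for MrgX1 allosteric activators; fluorescence change taken during the second addition on a kinetic imager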
HEK293 Ca cntr2 = calcium response in parental HEK293 cells, primary screen, counter-screen for MrgX1 agonist project, cell-based, Fluo-4 calcium flux, duplicate, agonist mode; shares compounds with MrgX1 antag; Fluo-4 calcium fluorescence (FDSS); active compounds read high; fluorescence ratio F(max-min)/F0 at 10 µM; 8.7% of 4,000 active;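 active means calcium fluorescence ratio at least three times the spread of buffer wells, meaning a non-specific response in parental cells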
The depositor's hits bear a star; i = inactive; · = no result shown.

SMILES | RGS4 block | MrgX1 allo act | MrgX1 antag | RGS4 pot | MrgX1 ag | MrgX1 ant reconf | HEK293 Ca flux | HEK293 Ca counter | HEK293 Ca cntr2
CCCCNc1nc(CC(C)=O)ns1 | i | i | -6.6* | i | i | i | i | i | i
O=C(NCCNCCO)C1(C(F)(F)F)C/C(=C\CCO)CCCO1 (stereo not given) | i | i | i | i | i | · | · | · | ·
O=C(NCN1C(=O)C2C3C=CC(C3)C2C1=O)Nc1nncs1 (stereo not given) | i | i | -4.6* | i | i | 85%* | i | i | i
CC1CCCN(C(=O)c2nn(C)c3c2CS(=O)(=O)c2ccccc2-3)C1 (stereo not given) | i | i | i | i | i | · | · | · | ·
NC(=O)C1CCN(S(=O)(=O)c2cc3c4c(c2)CCN4C(=O)CC3)CC1 | i | i | i | i | i | · | · | · | ·
CCCc1cc(=O)n2[nH]c(NCc3ccccc3Cl)nc2n1 | i | i | i | i | i | · | · | · | ·
O=C(O)C1Sc2[nH]c(=O)sc2C2c3cc(Cl)ccc3OC(=O)C12 (stereo not given) | i | i | i | i | i | · | · | · | ·
CCn1cc(C(=O)O)c(=O)c2cnc(N3CCN(C(=S)Nc4ccccc4Cl)CC3)nc21 | i | i | i | i | i | · | · | · | ·
O=C(Nc1ccccc1N1CCCCC1)c1ccc(-c2cc(Cl)ccc2Cl)o1 | i | i | i | i | i | · | · | · | ·
COc1cc2c(cc1C1NC(=S)NC(C)=C1C(=O)N(C)C)CCCC2 (stereo not given) | i | i | i | i | i | · | · | · | ·
CCOC(=O)c1ccc(S(=O)(=O)Nc2cc(C(=O)O)ccc2Cl)cc1 | i | i | i | i | i | · | · | · | ·
CC(=O)N1N=C(c2cccc(NS(=O)(=O)c3ccc(C)cc3)c2)CC1c1ccco1 (stereo not given) | i | i | i | i | i | · | · | · | ·
CCCCNc1nc(N(C)c2ccccc2)nc(-n2ccnc2)n1 | i | i | i | i | i | · | · | · | ·
Cc1ccc(CNc2oc(-c3cccs3)nc2C#N)cc1 | i | i | -5.4* | i | i | i | i | i | i
O=C(Nc1ccc(S(=O)(=O)Nc2ncccn2)cc1)c1ccc2ncsc2c1 | i | i | -5* | i | i | 73%* | i | i | i
C/C(=N\NC(=O)c1ccc(Cn2cc(Br)cn2)o1)c1cccc(NC(=O)C(C)(C)C)c1 | i | i | i | i | i | · | · | · | ·
CC(=O)N1[C@H](Cc2ccccc2)C=C[C@]1(C)C(=O)NCc1ccccn1 | i | i | i | i | i | · | · | · | ·
COC(=O)c1ccc(NC(=S)NCCc2ccccc2C)cc1 | i | i | -5* | i | i | i | i | i | i
CCc1ccc(-c2cc(C(=O)NCc3ccccn3)c3ccccc3n2)cc1 | i | i | -5.3* | i | i | 77%* | i | i | i
N#Cc1cc(NC2CCCC2)c([N+](=O)[O-])cc1C#N | i | i | -12* | i | i | i | i | i | i
COc1ccc(Cn2c3ccc(OC)cc3c3nc4ccccc4nc32)cc1 | i | i | i | i | i | · | · | · | ·
COc1ccc(NC(=O)COc2cc(C)cc(C)c2)cc1S(=O)(=O)N1CCCCC1 | i | i | i | i | i | · | · | · | ·
Cc1sc2ncnc(N3CCC(C(=O)Nc4ccc(C#N)cc4)CC3)c2c1C | i | i | -5.3* | i | i | i | i | i | i
COc1ccc(/C=C(\C#N)c2nc3ccccc3[nH]2)cc1O | i | · | · | i | · | · | · | · | ·
Cc1cc(C)n(-c2nc3ccccc3nc2Nc2ccc(CC(=O)O)cc2)n1 | i | i | -7.6* | i | i | i | i | i | i
SMILES | RGS4 block | MrgX1 allo act | MrgX1 antag | RGS4 pot | MrgX1 ag | MrgX1 ant reconf | HEK293 Ca flux | HEK293 Ca counter | HEK293 Ca cntr2
Cc1nnc(C)n1/N=C/c1ccc(-c2ccccc2Cl)o1 | i | i | i | i | i | · | · | · | ·
Cc1ccc(-n2c(-c3ccc(Br)cc3)c[n+]3c2CCc2ccc4cccnc4c2-3)cc1 | i | i | -11* | i | i | 19%* | i | i | i
O=C(Nc1cccc(Cl)c1)C1CCCCC1 | · | i | -5.4* | · | i | i | i | i | i
Cc1ccc(NC(=O)CCNS(=O)(=O)c2ccccc2)cc1S(=O)(=O)N1CCOCC1 | i | i | -6.7* | i | i | i | i | i | i
CC(=O)Nc1ccc(NC(=O)C(C)OC(=O)CN(C)S(=O)(=O)c2ccc(Cl)cc2)cc1 (stereo not given) | i | i | -6.1* | i | i | i | i | i | i
CCn1c(SCC(=O)Nc2cc(C)on2)nc2c1c(=O)n(C)c(=O)n2C | i | i | -7* | i | i | i | i | i | i
Cc1cccc(NC(=O)CNC(=O)c2ccc3c(c2)OCO3)n1 | i | i | -9.4* | i | i | i | i | i | i
O=C(CSc1ccccn1)Nc1ccc(NC(=O)CSc2ccccn2)cc1 | i | i | i | i | i | · | · | · | ·
O=C1N[C@H](C(=O)O)CS1 | i | i | i | i | i | · | · | · | ·
CCOc1ccccc1N1CCN(C(=O)c2cc(-c3cccnc3)nc3c(Cl)cccc23)CC1 | i | i | -5.8* | i | i | i | 0.42* | i | i
CC(=O)NC(=S)Nc1ccccc1C(=O)NC1CCCCC1 | i | i | -8.3* | i | i | i | i | i | i
Cc1ccccc1OCC(=O)Nc1nnc(COc2ccccc2)s1 | i | i | -8.2* | i | i | i | i | i | i
